Laboratory results: ChEMBL document CHEMBL2062523, “Synthesis and evaluation of the quorum sensing inhibitory effect of substituted triazolyldihydrofuranones” (Bioorg Med Chem, 2012)
Converted amounts (≈) assume the structure as drawn. The source made the active and inactive calls. The calls are words filed in the database; no cut-off is given here.

Experiments:
Pseudomonas aeruginosa [1] = experiment: Agonist activity at Pseudomonas aeruginosa QSIS2 LasR-mediated quorum sensing co-expressing SacB1 assessed as luminescence at 0.5 mM after 24 hrs by reporter gene assay; type: functional
Pseudomonas aeruginosa [2] = experiment: Agonist activity at Pseudomonas aeruginosa QSIS2 LasR-mediated quorum sensing co-expressing SacB1 assessed as luminescence at 0.25 mM after 24 hrs by reporter gene assay; type: functional
[3] = molecular target: T1, Transcriptional activator protein LuxR (Aliivibrio fischeri) (UniProt P12746); experiment: Agonist activity at Vibrio fischeri LuxR-mediated quorum sensing expressed in Escherichia coli JB523 assessed as GFP expression at 0.1 mM after 24 hrs by reporter gene assay; type: functional
T1 sequence (whole entry): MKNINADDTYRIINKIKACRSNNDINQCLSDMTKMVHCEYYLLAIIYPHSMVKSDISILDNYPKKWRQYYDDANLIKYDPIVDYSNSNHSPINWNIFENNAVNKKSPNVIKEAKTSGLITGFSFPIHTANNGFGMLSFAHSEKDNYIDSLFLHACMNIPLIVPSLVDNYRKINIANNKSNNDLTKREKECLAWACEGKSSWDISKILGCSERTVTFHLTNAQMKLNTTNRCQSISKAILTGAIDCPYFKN
Method in brief: (§1)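 E. coli JB523 (pJBA130, luxR-PluxI–GFP) overnight culture diluted to OD590 0.1 in LB with 0.4% NaCl, tetracycline 100 µg/ml final. Compounds 100–1000 µM added without signal; C6-HSL (5 µM) as positive control, water as negative. 24 h at 30 °C; GFP fluorescence ex 485/em 510 nm. Twelve wells per compound, ≥3 repeats.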

[4] = molecular target: T1, Transcriptional activator protein LuxR (Aliivibrio fischeri); experiment: Antagonist activity at Vibrio fischeri LuxR-mediated quorum sensing expressed in Escherichia coli JB523 assessed as inhibition of C6-HSL-induced GFP expression at 1 mM after 24 hrs by reporter gene assay; type: functional
Method in brief: (§2)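 JB523 GFP biosensor in LB/0.4% NaCl at OD590 0.1 with tetracycline 100 µg/ml final; compounds co-added with C6-HSL (5 µM). Plates kept 24 h at 30 °C, then GFP read at 485/510 nm. Each compound tested in twelve wells, assay repeated at least three times.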

Pseudomonas aeruginosa [5] = experiment: Antagonist activity at Pseudomonas aeruginosa QSIS2 LasR-mediated quorum sensing co-expressing SacB1 assessed as inhibition of 3-oxo-C12-HSL-induced luminescence at 0.5 mM after 24 hrs by reporter gene assay; type: functional
Pseudomonas aeruginosa [6] = experiment: Antimicrobial activity against Pseudomonas aeruginosa PAO1 assessed as reduction of cell viability at 1 mM incubated for 24 hrs post-biofilm growth by CTB staining; type: functional
Method in brief: (§3)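 Biofilms were grown 24 h at 37 °C in 2× MH (inoculum OD590 0.1) without compound. Wells were rinsed with saline, fresh medium with compound was added, and plates were held a further 24 h at 37 °C. Metabolically active cells were measured by CTB resazurin fluorescence after 60 min (ex 535/em 590) as % of control biofilm; n ≥ 24.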

Burkholderia cenocepacia [7] = experiment: Antimicrobial activity against Burkholderia cenocepacia LMG16656 assessed as reduction of cell viability at 1 mM incubated for 24 hrs post-biofilm growth by CTB staining; type: functional, organism-based; method in brief: as §3
Burkholderia cenocepacia [8] = experiment: Antimicrobial activity against Burkholderia cenocepacia LMG16656 assessed as reduction of cell viability at 1 mM after 24 hrs by CTB staining; type: functional, organism-based
Method in brief: (§4)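 Overnight MH cultures were centrifuged, resuspended in 2× MH and set to OD590 0.1. Cells adhered 4 h at 37 °C, wells were washed with saline, then compound in 2× MH was added for 20 h at 37 °C. Viable cells were read by resazurin (CTB) fluorescence after 60 min (ex 535/em 590) as % of untreated biofilm; 12 wells, ≥2 repeats.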

Burkholderia cenocepacia [9] = experiment: Antimicrobial activity against Burkholderia cenocepacia LMG16656 assessed as reduction of biofilm biomass at 1 mM incubated for 24 hrs post-biofilm growth by crystal violet staining; type: functional, organism-based
Method in brief: (§5)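 Mature-biofilm treatment: biofilms grown 24 h at 37 °C without compound, rinsed with saline, then fresh medium containing compound added for a further 24 h at 37 °C. Biomass measured by crystal violet (methanol fixation, acetic acid elution, A590). Reported as % of control biofilm; twelve wells, ≥2 repeats.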

Pseudomonas aeruginosa [10] = experiment: Antimicrobial activity against Pseudomonas aeruginosa PAO1 assessed as inhibition of biofilm formation at 1 mM after 24 hrs by crystal violet staining; type: functional; details: for inhibition at 1000 µM: PAO1, 24 h
Method in brief: (§6)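 Overnight MH cultures resuspended in 2× MH at OD590 0.1 and mixed 1:1 with compound or water. Adhesion 4 h at 37 °C without agitation, then washed with saline. Refilled with 2× MH plus compound and incubated 20 h at 37 °C. Methanol-fixed, crystal violet stained, eluted with 33% acetic acid, A590 read. Expressed as % of untreated biofilm; n ≥ 24.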

Pseudomonas aeruginosa [11] = experiment: Antibacterial activity against Pseudomonas aeruginosa QSIS2 after 20 hrs by broth microdilution assay; type: functional; details: QSIS2, 20 h
Method in brief: (§7)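 EUCAST broth microdilution in triplicate, inoculum about 5 × 10^5 CFU/ml. Incubated 20 h at 37 °C, then OD590 read. Compounds from 100 mM DMSO stocks, diluted in water.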

Pseudomonas aeruginosa [12] = experiment: Agonist activity at Pseudomonas aeruginosa QSIS2 LasR-mediated quorum sensing coexpressing SacB1 assessed as […] by reporter gene assay; type: functional
[13] = molecular target: T1, Transcriptional activator protein LuxR (Aliivibrio fischeri); experiment: Agonist activity at Vibrio fischeri LuxR-mediated quorum sensing expressed in Escherichia coli JB523 assessed as GFP expression at 0.25 mM after 24 hrs by reporter gene assay; type: functional; method in brief: as §1
[14] = Cytotoxicity against human MRC5 cells after 3 days by resazurin reduction assay; type: cell-based
Method in brief: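 MRC-5 SV2 human lung fibroblasts in Earle's MEM with 5% FCSi, about 10^4 cells per well, exposed for 3 days at 37 °C and 5% CO2. Viability read by resazurin fluorescence (ex 550/em 590 nm) as % reduction versus untreated wells; CC50 derived.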

Pseudomonas aeruginosa [15] = experiment: Agonist activity at Pseudomonas aeruginosa QSIS2 LasR-mediated quorum sensing co-expressing SacB1 assessed as luminescence at 0.1 mM after 24 hrs by reporter gene assay; type: functional
Pseudomonas aeruginosa [16] = experiment: Antagonist activity at Pseudomonas aeruginosa QSIS2 LasR-mediated quorum sensing co-expressing SacB1 assessed as inhibition of 3-oxo-C12-HSL-induced luminescence at 0.1 mM after 24 hrs by reporter gene assay; type: functional
Burkholderia cenocepacia [17] = experiment: Antibacterial activity against Burkholderia cenocepacia LMG16656 after 20 hrs by broth microdilution assay; type: functional; details: LMG16656, 20 h; method in brief: as §7
Pseudomonas aeruginosa [18] = experiment: Antagonist activity at Pseudomonas aeruginosa QSIS2 LasR-mediated quorum sensing co-expressing SacB1 assessed as inhibition of 3-oxo-C12-HSL-induced luminescence at 0.25 mM […] by reporter gene assay; type: functional
[19] = molecular target: T1, Transcriptional activator protein LuxR (Aliivibrio fischeri); experiment: (§8) Antagonist activity at Vibrio fischeri LuxR-mediated quorum sensing expressed in Escherichia coli JB523 assessed as inhibition of C6-HSL-induced GFP expression after 24 hrs by reporter gene assay; type: functional; method in brief: as §2
[20] = molecular target: T1, Transcriptional activator protein LuxR (Aliivibrio fischeri); experiment: Antagonist activity at Vibrio fischeri LuxR expressed in Escherichia coli JB523 assessed as inhibition of C6-HSL-induced GFP expression at 0.5 mM after 24 hrs by reporter gene assay; type: functional; method in brief: as §2
[21] = molecular target: T1, Transcriptional activator protein LuxR (Aliivibrio fischeri); experiment: Agonist activity at Vibrio fischeri LuxR-mediated quorum sensing expressed in Escherichia coli JB523 assessed as GFP expression at 0.5 mM after 24 hrs by reporter gene assay; type: functional; method in brief: as §1
Pseudomonas aeruginosa [22] = experiment: Antimicrobial activity against Pseudomonas aeruginosa PAO1 assessed as reduction of biofilm biomass at 1 mM incubated for 24 hrs post-biofilm growth by crystal violet staining; type: functional; parameters: scale not given: the % may be the effect or the level left; method in brief: as §5
Pseudomonas aeruginosa [23] = experiment: Antibacterial activity against Pseudomonas aeruginosa PAO1 after 20 hrs by broth microdilution assay; type: functional; details: PAO1, 20 h; method in brief: as §7
[24] = molecular target: T1, Transcriptional activator protein LuxR (Aliivibrio fischeri); experiment: Agonist activity at Vibrio fischeri LuxR-mediated quorum sensing expressed in Escherichia coli JB523 assessed as GFP expression at 1 mM after 24 hrs by reporter gene assay; type: functional; method in brief: as §1
[25] = molecular target: T1, Transcriptional activator protein LuxR (Aliivibrio fischeri); experiment: Antagonist activity at Vibrio fischeri LuxR-mediated quorum sensing expressed in Escherichia coli JB523 assessed as inhibition of C6-HSL-induced GFP expression at 0.1 mM after 24 hrs by reporter gene assay; type: functional; method in brief: as §2
Pseudomonas aeruginosa [26] = experiment: Agonist activity at Pseudomonas aeruginosa QSIS2 LasR-mediated quorum sensing co-expressing SacB1 assessed as luminescence after 24 hrs by reporter gene assay; type: functional
Pseudomonas aeruginosa [27] = experiment: Antagonist activity at Pseudomonas aeruginosa QSIS2 LasR-mediated quorum sensing co-expressing SacB1 assessed as inhibition of 3-oxo-C12-HSL-induced luminescence at 1 mM […] by reporter gene assay; type: functional
Escherichia coli = experiment: Antibacterial activity against Escherichia coli JB523 after 20 hrs by broth microdilution assay; type: functional; details: JB523, 20 h; method in brief: as §7
Pseudomonas aeruginosa [28] = experiment: Antimicrobial activity against Pseudomonas aeruginosa PAO1 assessed as reduction of cell viability at 1 mM after 24 hrs by CTB staining; type: functional, organism-based; method in brief: as §4
Burkholderia cenocepacia [29] = experiment: Antimicrobial activity against Burkholderia cenocepacia LMG16656 assessed as inhibition of biofilm formation at 1 mM after 24 hrs by crystal violet staining; type: functional; details: LMG16656, 24 h; method in brief: as §6
[30] = molecular target: T2, Transcriptional activator protein LuxR (Aliivibrio fischeri, UniProt P12746); experiment: as §8; type: functional; method in brief: as §2
T2 sequence (P12746 whole entry): T1 sequence (whole entry)

| Compound | Activity (Pseudomonas aeruginosa [1]) [%] | Activity (Pseudomonas aeruginosa [2]) | Activity [3] | inhibition [4] [%] | inhibition (Pseudomonas aeruginosa [5]) | Activity (Pseudomonas aeruginosa [6]) | Activity (Burkholderia cenocepacia [7]) | Activity (Burkholderia cenocepacia [8]) | Activity (Burkholderia cenocepacia [9]) | MIC (Pseudomonas aeruginosa [11]) [µM] | Activity (Pseudomonas aeruginosa [12]) [%] | Activity [13] | CC50 at 72 h [14] [µM] | Activity (Pseudomonas aeruginosa [15]) | inhibition (Pseudomonas aeruginosa [16]) | MIC (Burkholderia cenocepacia [17]) [µM] | inhibition (Pseudomonas aeruginosa [18]) | inhibition [19] | inhibition [20] [%] | Activity [21] | further results |
| --- | --- | --- | --- | --- | --- | --- | --- | --- | --- | --- | --- | --- | --- | --- | --- | --- | --- | --- | --- | --- | --- |
| O=C1OCCC1n1cc(CCc2ccccc2)nn1 (stereo unspecified) | 67.2 | 41.5% | inactive | 29.2 | 35.2% | 37% | Active | Active | Active | 5000 (≈ 1290 µg/mL) | 81.4 | inactive | > 1000 | 39.1% | 15.8% | 5000 (≈ 1290 µg/mL) | 25.3% | Dose-dependent effect | 25.7 | inactive | inhibition at 1000 µM (Pseudomonas aeruginosa [10]): 40%; Activity (Pseudomonas aeruginosa [22]): 36%; MIC (Pseudomonas aeruginosa [23]): 2500 µM (≈ 643 µg/mL); Activity [24]: inactive; inhibition [25]: inactive; Activity (Pseudomonas aeruginosa [26]): Dose-dependent effect; inhibition (Pseudomonas aeruginosa [27]): 43.2%; MIC (Escherichia coli): 10000 µM (≈ 2570 µg/mL); Activity (Pseudomonas aeruginosa [28]): Active; inhibition at 1000 µM (Burkholderia cenocepacia [29]): 40% |
| CCCCCCCCc1cn(C2CCOC2=O)nn1 (stereo unspecified) | 19.4 | inactive | inactive | 71.6 | inactive | 28% | Active | Active | Active | 2500 (≈ 663 µg/mL) | 29 | inactive | > 1000 | inactive | inactive | 2500 (≈ 663 µg/mL) | inactive | Dose-dependent effect | 59.8 | 5.2% | inhibition (Pseudomonas aeruginosa [10]): inactive; IC50 [30]: 308 µM; Activity (Pseudomonas aeruginosa [22]): 38%; MIC (Pseudomonas aeruginosa [23]): 2500 µM (≈ 663 µg/mL); Activity [24]: 10.6%; inhibition [25]: 34.1%; Activity (Pseudomonas aeruginosa [26]): Dose-dependent effect; inhibition (Pseudomonas aeruginosa [27]): inactive; MIC (Escherichia coli): 5000 µM (≈ 1330 µg/mL); Activity (Pseudomonas aeruginosa [28]): Active; inhibition at 1000 µM (Burkholderia cenocepacia [29]): 68% |
| CCCCCCCCCCCCc1cn(C2CCOC2=O)nn1 (stereo unspecified) | 43.8 | 32% | inactive | 34.4 | 30.9% | Active | Active | Active | Active | 2500 (≈ 804 µg/mL) | 45.5 | inactive | 670 | 28.7% | 10.6% | 2500 (≈ 804 µg/mL) | 12.8% | Dose-dependent effect | 23.7 | inactive | inhibition at 1000 µM (Pseudomonas aeruginosa [10]): 46%; Activity (Pseudomonas aeruginosa [22]): Active; MIC (Pseudomonas aeruginosa [23]): 2500 µM (≈ 804 µg/mL); Activity [24]: inactive; inhibition [25]: inactive; Activity (Pseudomonas aeruginosa [26]): Dose-dependent effect; inhibition (Pseudomonas aeruginosa [27]): 36.5%; MIC (Escherichia coli): 2500 µM (≈ 804 µg/mL); Activity (Pseudomonas aeruginosa [28]): Active; inhibition at 1000 µM (Burkholderia cenocepacia [29]): 70% |
